Activity calls are given as the source filed them. The rule behind the calls is not given here.
Legend:
SH-SY5Y [1] = test: Protection against H2O2-induced oxidative stress in human SH-SY5Y cells assessed as increase in SOD activity preincubated for 6 hrs followed by H2O2 addition and measured after 24 hrs by xanthine oxidase method; type: functional, cell-based
Summary of the method: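 Cellular SOD activity (units) and MDA content (μmol/g) measured in SH-SY5Y after pretreatment (1, 10 μM) and 600 μM H₂O₂. Mean ± S.E.M. of three independent experiments.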

SH-SY5Y [2] = test: Induction of mitochondrial dysfunction in non-stimulated human SH-SY5Y cells assessed as mitochondrial membrane potential at 10 uM measured after 6 hrs by Rh123 staining based flow cytometry (reference value: 97.6 %); type: cell-based
SH-SY5Y [3] = test: Neuroprotection against H2O2-induced cell death in human SH-SY5Y cells at 10 uM preincubated for 6 hrs followed by H2O2 addition and measured after 24 hrs in presence of HO-1 inhibitor ZnPPIX by MTT assay; type: functional, cell-based
Summary of the method: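 Cells pretreated with ZnPPIX (10 μM) for 1 h and with 1 (10 μM) for 6 h, then exposed to 600 μM H₂O₂ for 24 h. Viability by MTT. Mean ± S.E.M., three independent experiments.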

[4] = Activation of PI3K/Akt/mTOR signaling in human SH-SY5Y cells assessed as up regulation of HO-1 expression after 24 hrs by Western blot analysis; type: cell-based
Summary of the method: (§1)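 HO-1 western blot in SH-SY5Y cells incubated 24 h with 1 at 0.1, 1 or 10 μM, without H₂O₂. Band densitometry expressed as % of control. Mean ± S.E.M. from three independent experiments.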

Mus musculus = test: Anti-parkinson's activity in MPTP-induced C57Bl/6 mouse model of Parkinson's disease assessed as increase in tyrosine hydroxylase expression in substantia nigra at 10 to 20 mg/kg, ig pretreated for 10 days followed by MPTP challenge measured 10 days post MPTP addition by DAB staining based immunohistochemistry method; type: functional, organism-based
Summary of the method: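 Tissue taken 10 days after MPTP injection from mice dosed orally with 1 (10 or 20 mg/kg). TH in SNpc and striatum by western blot, and by DAB immunostaining. Three of the mice per group analysed. Mean ± S.D., n = 6 mice/group.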

[5] = Cmax in Sprague-Dawley rat at 25 mg/kg, po by LC-MS/MS analysis; type: ADME, organism-based; parameters: dose 25 mg/kg, route oral; conditions: in vivo
Summary of the method: (§2)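 Male Sprague–Dawley rats dosed with 1 at 5 mg/kg i.v. (vehicle 5% DMSO, 2% F68, 93% saline) or 25 mg/kg p.o. (0.5% methylcellulose with 1% Tween 80). Orbital blood sampled at 0.083–24 h, 12 time points. Plasma PK parameters derived. Mean ± SD, n = 3.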

SH-SY5Y [6] = test: Neuroprotection against H2O2-induced cell death in human SH-SY5Y cells assessed as cell viability at 1 uM preincubated for 6 hrs followed by H2O2 addition and measured after 24 hrs by MTT assay relative to control; type: functional; conditions: read-out: Activity
Summary of the method: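 SH-SY5Y cells pretreated with 1 at 1 or 10 μM, then exposed to 600 μM H₂O₂. Viability by MTT, expressed as % of control. DMSO below 0.1%. Mean ± S.E.M. of three independent experiments.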

[7] = Activation of PI3K/Akt/mTOR signaling in human SH-SY5Y cells assessed as up regulation of HO-1 expression at 10 uM after 24 hrs by Western blot analysis relative to control; type: cell-based; summary of the method: as §1
[8] = Activation of PI3K/Akt/mTOR signaling in human SH-SY5Y cells assessed as up regulation of HO-1 expression at 0.1 uM after 24 hrs by Western blot analysis relative to control; type: cell-based; summary of the method: as §1
SH-SY5Y [9] = test: Protection against H2O2-induced apoptosis in human SH-SY5Y cells assessed as late apoptotic cells at 10 uM preincubated for 6 hrs followed by H2O2 addition and measured after 24 hrs by Annexin V-FITC/propidium iodide staining based flow cytometry (reference value: 77.5%); type: functional
SH-SY5Y [10] = test: Protection against H2O2-induced apoptosis in human SH-SY5Y cells assessed as late apoptotic cells at 1 uM preincubated for 6 hrs followed by H2O2 addition and measured after 24 hrs by Annexin V-FITC/propidium iodide staining based flow cytometry (reference value: 77.5%); type: functional
SH-SY5Y [11] = test: Protection against H2O2-induced apoptosis in human SH-SY5Y cells assessed as decrease in ratio of Bax/Bcl2 expression preincubated for 6 hrs followed by H2O2 addition and measured after 24 hrs by Western blot analysis; type: functional, cell-based
Summary of the method: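 Western blot of Bax, Bcl-2 and cleaved caspase-3 in SH-SY5Y after pretreatment (1, 10 μM) and 600 μM H₂O₂. β-actin internal standard; Bax/Bcl-2 ratio from densitometry. Mean ± S.E.M., three independent experiments.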

[12] = Half life in Sprague-Dawley rat at 5 mg/kg, iv by LC-MS/MS analysis; type: ADME, organism-based; conditions: in vivo; summary of the method: as §2
SH-SY5Y [13] = test: Protection against H2O2-induced apoptosis in human SH-SY5Y cells assessed as early apoptotic cells at 10 uM preincubated for 6 hrs followed by H2O2 addition and measured after 24 hrs by Annexin V-FITC/propidium iodide staining based flow cytometry (reference value: 6.6%); type: functional
[14] = Volume of distribution at steady state in Sprague-Dawley rat at 5 mg/kg, iv by LC-MS/MS analysis; type: ADME, organism-based; conditions: in vivo, read-out: Vdss
Summary of the method: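 Male Sprague–Dawley rats (n = 3) dosed i.v. 5 mg/kg (5% DMSO, 2% F68, 93% saline) or p.o. 25 mg/kg (0.5% methylcellulose, 1% Tween 80). Orbital blood at 0.083–24 h (12 points). Plasma concentration–time profiles gave Cl, Vdss, AUC, T1/2, Tmax, Cmax, MRT and absolute F.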

SH-SY5Y [15] = test: Protection against H2O2-induced morphological changes in human SH-SY5Y cells at 1 to 10 uM preincubated for 6 hrs followed by H2O2 addition and measured after 24 hrs by inverted microscopic analysis; type: functional, cell-based
Summary of the method: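 Cell morphology under inverted microscope after pretreatment and 600 μM H₂O₂; DMSO below 0.1%.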

SH-SY5Y [16] = test: Cytotoxicity against non-stimulated human SH-SY5Y cells assessed as effect on cell viability at 1 to 100 uM measured after 24 hrs by MTT assay
SH-SY5Y [17] = test: Protection against H2O2-induced oxidative stress in human SH-SY5Y cells assessed as reduction in reactive oxygen species level preincubated for 6 hrs followed by H2O2 addition and measured after 24 hrs by DHE dye based inverted microscopic analysis; type: functional, cell-based
SH-SY5Y [18] = test: Protection against H2O2-induced apoptosis in human SH-SY5Y cells assessed as improvement in nuclear fragmentation at 1 to 10 uM preincubated for 6 hrs followed by H2O2 addition and measured after 24 hrs by Hoechst 33342 staining based inverted microscopic analysis; type: functional, cell-based
Summary of the method: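 Hoechst 33342 nuclear staining after pretreatment and 600 μM H₂O₂. Nuclear fragmentation and DNA condensation were scored visually.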

[19] = Activation of PI3K/Akt/mTOR signaling in human SH-SY5Y cells assessed as up regulation of H2O2-induced HO-1 expression at 10 uM preincubated for 6 hrs followed by H2O2 addition and after 24 hrs in presence of MEK1/2 inhibitor U0126 by Western blot analysis; type: cell-based
Summary of the method: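 SH-SY5Y cells preincubated 1 h with one inhibitor: SB203580 10 μM, LY294002 5 μM, U0126 10 μM, SP600125 5 μM or rapamycin 100 nM. Then 1 (10 μM) for 6 h, then 600 μM H₂O₂. HO-1 measured by western blot and densitometry. Mean ± S.E.M., three independent experiments.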

COC(=O)[C@H](Cc1ccccc1)NC(=O)/C=C/c1ccc(O)c(O)c1 [N-CAFFEOYL-PHENYLALANINE METHYL ESTER]
Activity (SH-SY5Y [1]): Dose-dependent effect
Activity (SH-SY5Y [2]): 98.1%
Activity (SH-SY5Y [3]): inactive
Activity [4]: Dose-dependent effect
Activity (Mus musculus): Active
Cmax [5]: 808 ng/mL
viability at 1 µM (SH-SY5Y [6]): 68.3%
Activity [7]: 206%
Activity [8]: 111%
Activity (SH-SY5Y [9]): 4.3%
Activity (SH-SY5Y [10]): 17.8%
Activity (SH-SY5Y [11]): Dose-dependent effect
half-life [12]: 51 min
Activity (SH-SY5Y [13]): 4.5%
Vd [14]: 2.25 L/kg
Activity (SH-SY5Y [15]): Active
Activity (SH-SY5Y [16]): Non-Toxic
Activity (SH-SY5Y [17]): Dose-dependent effect
Activity (SH-SY5Y [18]): Active
Activity [19]: Active

— ChEMBL document CHEMBL4308887, “Synthesis and biological evaluation of clovamide analogues with catechol functionality as potent Parkinson's disease agents in vitro and in vivo” (Bioorg Med Chem Lett, 2019)
